# Measurements as given in ChEMBL document CHEMBL1687720 (Antimicrob Agents Chemother, 2009).
# The source made the active and inactive calls. The rule behind the calls is not given here.
# Columns and labels:
# [1] = system: Plasmodium falciparum; assay: Antiplasmodial activity against chloroquine-resistant Plasmodium falciparum K1 in presence of quinine; assay type: functional
# [2] = system: A549; assay: Effect on thioredoxin reductase expression in human A549 cells assessed as transcript level at 662 nM after 24 hrs by RT-qPCR analysis relative to untreated control; assay type: functional; conditions: in the assay text read “662 uM” for “662 nM”
# Procedure, shortened: (§1)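 A549 cells are seeded at 2.5 × 10^5 per 25-cm2 well. At 40–45% confluence they are treated for 24 h with 166 or 662 μM, 158 or 315 μM, or 5 or 24 μM compound; controls receive <5% DMSO. Total RNA is DNase-treated and qRT-PCR is run in quadruplicate. Values are normalized to GAPDH and given as % of untreated control.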
# [3] = system: A549; assay: Inhibition of glutathione peroxidase in human A549 cells assessed as enzyme activity at 166 µM after 24 hrs relative to untreated control; design: scale not given: the % may be the effect or the level left
# [4] = system: A549; assay: Effect on glutathione peroxidase expression in human A549 cells assessed as transcript level at 662 nM after 24 hrs by RT-qPCR analysis relative to untreated control; assay type: functional; conditions: in the assay text read “662 µM” for “662 nM”; procedure, shortened: as §1
# [5] = target: T1, Thioredoxin reductase (Homo sapiens, UniProt Q16881+Q9NNW7+Q86VQ6); assay: Inhibition of thioredoxin reductase in human A549 cells assessed as enzyme activity at 662 µM after 24 hrs by DTNB assay relative to untreated control; design: scale not given: the % may be the effect or the level left
# [6] = target: T1, Thioredoxin reductase; assay: Inhibition of thioredoxin reductase in human A549 cells assessed as enzyme activity at 166 µM after 24 hrs by DTNB assay relative to untreated control; design: scale not given: the % may be the effect or the level left
# [7] = system: Plasmodium falciparum; assay: Antiplasmodial activity against chloroquine-resistant Plasmodium falciparum K1 in presence of artemisinin; assay type: functional
# [8] = system: Plasmodium falciparum; assay: Antiplasmodial activity against chloroquine-resistant Plasmodium falciparum K1 in presence of methylene blue; assay type: functional
# [9] = system: A549; assay: Inhibition of glutathione S-transferase in human A549 cells assessed as enzyme activity at 315 µM after 24 hrs relative to untreated control; design: scale not given: the % may be the effect or the level left
# [10] = system: A549; assay: Effect on thioredoxin reductase expression in human A549 cells assessed as transcript level at 315 nM after 24 hrs by RT-qPCR analysis relative to untreated control; assay type: functional; conditions: in the assay text read “315 µM” for “315 nM”; procedure, shortened: as §1
# [11] = system: Plasmodium falciparum; assay: Antiplasmodial activity against chloroquine-sensitive Plasmodium falciparum 3D7 assessed as inhibition of ring stage parasite growth at 526 nM after 24 hrs by [3H]hypoxanthine incorporation assay; assay type: functional; conditions: read-out: GI
# Procedure, shortened: (§2)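 P. falciparum 3D7 is synchronized with sorbitol. […] Cells are washed four times, then labelled with [3H]hypoxanthine for 24 h. Growth is given as % of untreated control for each stage, in triplicate.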
# [12] = system: Plasmodium falciparum; assay: Downregulation of thioredoxin peroxidase mRNA level in Plasmodium falciparum 3D7 trophozoites at 126 nM after 18 hrs by RT-qPCR analysis relative to untreated control; assay type: functional
# Procedure, shortened: (§3)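 P. falciparum 3D7 trophozoites are exposed to 126 nM compound for 12, 15 or 18 h, then harvested by saponin lysis at 37°C. RNA is extracted and reverse-transcribed, and transcripts are quantified by real-time PCR in quadruplicate. Analysis uses ΔΔCT with 18S rRNA as reference (LDH also checked), expressed as % of untreated control.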
# [13] = system: Plasmodium falciparum; assay: Upregulation of glutathione synthetase mRNA level in Plasmodium falciparum 3D7 trophozoites at 126 nM after 15 hrs by RT-qPCR analysis relative to untreated control; assay type: functional
# Procedure, shortened: (§4)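 Synchronized 3D7 trophozoites in RPMI/Albumax culture at 37°C under 3% O2, 3% CO2 were exposed 12, 15 or 18 h, then harvested by 0.02% saponin lysis. RNA was reverse-transcribed and analyzed by real-time PCR in quadruplicate. Quantification used ΔΔCT with 18S rRNA reference (LDH also checked), expressed as % of untreated control.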
# [14] = system: Plasmodium falciparum; assay: Upregulation of glutathione S-transferase mRNA level in Plasmodium falciparum 3D7 trophozoites at 126 nM after 12 hrs by RT-qPCR analysis relative to untreated control; assay type: functional, organism-based; procedure, shortened: as §4
# [15] = system: Plasmodium falciparum; assay: Upregulation of selenoprotein-1 mRNA level in Plasmodium falciparum 3D7 trophozoites at 126 nM after 12 hrs by RT-qPCR analysis relative to untreated control; assay type: functional; procedure, shortened: as §4
# [16] = system: A549; assay: Inhibition of glutathione S-transferase in human A549 cells assessed as enzyme activity at 24 µM after 24 hrs relative to untreated control; design: scale not given: the % may be the effect or the level left
# [17] = system: Plasmodium falciparum; assay: Upregulation of glutathione synthetase mRNA level in Plasmodium falciparum 3D7 trophozoites at 126 nM after 12 hrs by RT-qPCR analysis relative to untreated control; assay type: functional; procedure, shortened: as §4
# [18] = system: Plasmodium falciparum; assay: Antiplasmodial activity against chloroquine-sensitive Plasmodium falciparum 3D7 assessed as inhibition of schizont stage parasite growth at 526 nM after 24 hrs by [3H]hypoxanthine incorporation assay; assay type: functional; conditions: read-out: GI; procedure, shortened: as §2
# [19] = target: T1, Thioredoxin reductase; assay: Inhibition of thioredoxin reductase in human A549 cells assessed as enzyme activity at 24 µM after 24 hrs by DTNB assay relative to untreated control; design: scale not given: the % may be the effect or the level left
# [20] = system: Plasmodium falciparum; assay: Downregulation of glutathione reductase mRNA level in Plasmodium falciparum 3D7 trophozoites at 126 nM after 18 hrs by RT-qPCR analysis relative to untreated control; assay type: functional; procedure, shortened: as §3
# [21] = system: Plasmodium falciparum; assay: Downregulation of DNA-directed RNA polymerase 2 mRNA level in Plasmodium falciparum 3D7 trophozoites at 126 nM by RT-qPCR analysis relative to untreated control; assay type: functional; procedure, shortened: as §3
# [22] = system: Plasmodium falciparum; assay: Upregulation of Heat shock protein mRNA level in Plasmodium falciparum 3D7 trophozoites at 126 nM by RT-qPCR analysis relative to untreated control; assay type: functional; procedure, shortened: as §4
# [23] = system: Plasmodium falciparum; assay: Downregulation of gamma-glutamylcysteine synthetase mRNA level in Plasmodium falciparum 3D7 trophozoites at 126 nM after 18 hrs by RT-qPCR analysis relative to untreated control; assay type: functional; procedure, shortened: as §3
# [24] = system: Plasmodium falciparum; assay: Upregulation of gamma-glutamylcysteine synthetase mRNA level in Plasmodium falciparum 3D7 trophozoites at 126 nM after 12 hrs by RT-qPCR analysis relative to untreated control; assay type: functional; procedure, shortened: as §4
# [25] = system: A549; assay: Effect on glutathione S-transferase expression in human A549 cells assessed as transcript level at 24 nM after 24 hrs by RT-qPCR analysis relative to untreated control; assay type: functional; conditions: in the assay text read “24 µM” for “24 nM”; procedure, shortened: as §1
# [26] = system: A549; assay: Inhibition of glutathione peroxidase in human A549 cells assessed as enzyme activity at 5 µM after 24 hrs relative to untreated control; design: scale not given: the % may be the effect or the level left
smiles,measurement,setting,value
O=c1oc2c(O)c(O)cc3c(=O)oc4c(O)c(O)cc1c4c23 [ELLAGIC ACID],FIC50,[1],1
same,Activity,[2],131%
same,Activity,[3],86%
same,Activity,[4],150%
same,Activity,[5],77%
same,Activity,[6],82%
same,FIC50,[7],1
same,FIC50,[8],1
O=c1oc2c(O)c(O)c(O)c3c(=O)oc4c(O)c(O)cc1c4c23 [FLAVELLAGIC ACID],Activity,[9],121%
same,Activity,[10],61%
O=c1oc2c(O)c(O)c(O)c3c(=O)oc4c(O)c(O)c(O)c1c4c23 [CORULEOELLAGIC ACID],inhibition of growth at 0.526 µM,[11],38%
same,Activity,[12],19%
same,Activity,[13],128%
same,Activity,[14],inactive
same,Activity,[15],160%
same,Activity,[16],106%
same,Activity,[17],128%
same,inhibition of growth at 0.526 µM,[18],39%
same,Activity,[19],45%
same,Activity,[20],62%
same,Activity,[21],42%
same,Activity,[22],158%
same,Activity,[23],25%
same,Activity,[24],111%
same,Activity,[25],84%
same,Activity,[26],85%
